An excerpt weighted towards active compounds, which were near 9.4% of everything screened.
Mdm2-MdmX inh – human Mdm2/MdmX binding inhibition. SaOS-2 split-luciferase Mdm2/MdmX complementation, luminescence. inhibition, % at 8 µM. 330,000 tested, 3% active. O15151+Q00987;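 active = inhibition of at least 50% at 8 µM in the primary screen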
Target sequence (O15151 whole entry, looked up): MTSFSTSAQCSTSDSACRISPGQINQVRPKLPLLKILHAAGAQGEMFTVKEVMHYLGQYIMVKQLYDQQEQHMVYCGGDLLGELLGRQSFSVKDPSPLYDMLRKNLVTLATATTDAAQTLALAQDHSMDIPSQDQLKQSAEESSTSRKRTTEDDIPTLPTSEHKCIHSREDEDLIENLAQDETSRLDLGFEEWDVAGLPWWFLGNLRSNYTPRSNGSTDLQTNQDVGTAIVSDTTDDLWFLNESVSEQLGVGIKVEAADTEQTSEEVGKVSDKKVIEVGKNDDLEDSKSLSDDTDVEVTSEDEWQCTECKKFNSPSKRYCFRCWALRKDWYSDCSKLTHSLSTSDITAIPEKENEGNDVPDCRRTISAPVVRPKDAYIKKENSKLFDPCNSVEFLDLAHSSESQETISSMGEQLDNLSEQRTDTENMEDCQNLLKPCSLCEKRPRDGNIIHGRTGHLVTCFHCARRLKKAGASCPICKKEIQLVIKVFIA
Target sequence (Q00987 whole entry, looked up): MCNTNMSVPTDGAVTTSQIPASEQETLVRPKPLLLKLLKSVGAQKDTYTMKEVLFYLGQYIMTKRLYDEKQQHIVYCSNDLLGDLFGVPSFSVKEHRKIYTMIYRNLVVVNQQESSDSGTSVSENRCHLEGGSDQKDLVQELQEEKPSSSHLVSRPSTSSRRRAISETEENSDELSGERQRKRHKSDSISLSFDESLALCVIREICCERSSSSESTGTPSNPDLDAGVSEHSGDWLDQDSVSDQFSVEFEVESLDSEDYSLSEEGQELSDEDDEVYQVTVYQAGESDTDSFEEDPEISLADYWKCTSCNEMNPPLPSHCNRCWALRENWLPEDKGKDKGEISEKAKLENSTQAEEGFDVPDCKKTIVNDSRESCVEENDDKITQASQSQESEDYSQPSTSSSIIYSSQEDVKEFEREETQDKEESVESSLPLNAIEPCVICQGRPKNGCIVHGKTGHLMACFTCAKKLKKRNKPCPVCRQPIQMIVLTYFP
T cruzi inh – T. cruzi replication inhibition | T. cruzi beta-gal in NIH3T3, luminescence, 90 h | inhibition, % (concentration not given with the values) | 300,000 tested, 1.4% active;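 active = mean inhibition across valid replicates above about 55%, limit read from the data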;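 note: signal also drops with host cell toxicity which is not excluded here; 0% = plate median of DMSO wells and 100% = zero luminescence signal; higher percent means less beta-gal luminescence so fewer parasites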
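Test system: β-gal T. cruzi (Tulahuen C4) inside NIH/3T3 cells / Quantity: 5,000 cells/well / Measured by: luminescence from GalScreen with 0.05% NP40, read after 60 min / Medium: DMEM plus 2% FBS / Measure: parasite load inhibition, % / Reagent: Tulahuen C4 trypomastigotes, 5000/well / Schedule: co-culture of at least 90 h after 3 h attachment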
SKKanGAS inh – inhibitors of SKKanGAS S. pyogenes growth in kanamycin (SK-promoter or general growth effect); inhibition, % at 7.5 µM; AID 1662; 300,000 tested, 1.3% active; BacTiter-Glo, 6 h;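 active = mean replicate score, as percent of positive control median, at least 50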;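 note: strain carries kanamycin resistance gene driven by streptokinase promoter and grows in 40 µg/ml kanamycin; loss of luminescence reflects streptokinase promoter inhibition or plain growth inhibition; 0% = median of DMSO wells and 100% = positive control at its reference dose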
Beta apoptosis – blocks beta cell apoptosis; INS-1E cytokine-induced death, ATP luminescence, 48 h; percent of positive-control rescue, neutral wells zero; protection from apoptosis, % (concentration not given with the values); 300,000 tested, 0.8% active; AID 435005;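 active = Every replicate reaches about 75%, or at least half do and their mean reaches it too, limit read from the data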;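 note: 0% = cytokine-treated negative control wells and 100% = positive control rescue; higher means more ATP so stronger rescue from cytokine killing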
CSC inhib – blocks cancer stem cells | cancer stem cell-like cells viability, luminescence | inhibition, % at 7.5 µM | 300,000 tested, 1.1% active | AID 2717; in the data active = inhibition above about 75%; tested in HMLE shEcad cells
Lmaj promast – reduces viability of Leishmania major promastigotes; resazurin fluorescence viability; 200,000 tested, 9% active; inhibition, % at 10 µM; in the data active = inhibition above about 50%;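 note: promastigotes grown with compound for 44 hours at 28 °C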
Mdm2 MdmX conf – confirmation of human Mdm2/MdmX interaction inhibitors | shares compounds with Mdm2-MdmX inh | Mdm2-MdmX binding, luminescent assay | inhibition, % at 8 µM | 10,000 tested, 55% active; in the data active = inhibition above about 40%
Full FLuc ctr – inhibits full-length luciferase, flagging false Mdm2/MdmX hits | 6,200 tested, 77% active | inhibition, % at 8 µM | AID 504607 | shares compounds with Mdm2-MdmX inh | SaOS-2 full-length luciferase counterscreen, luminescence;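 active = mean inhibition at 8 µM reaching about 37%, which flags the compound as non-specific, limit read from the data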;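 note: p53-null SaOS-2 cells with luciferase driven by a doxycycline-inducible promoter; compound on cells about two nights before reading with doxycycline added after day one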
Starred values were filed as active, the others as inactive; ? = inconclusive; . = not tested or not shown; ! = not active in a repeat.

SMILES | Mdm2-MdmX inh | T cruzi inh | SKKanGAS inh | Beta apoptosis | CSC inhib | Lmaj promast | Mdm2 MdmX conf | Full FLuc ctr
CCOC(=O)c1c(NC(=O)CSc2nc3ccc(C)cc3[nH]2)sc2c1CC(C)(C)NC2(C)C | 75.5* | 60.5* | -10.3 | -4.7 | 77.8* | . | 47.5* | 68.7*
COc1ccc(CN(CCN(C)C)c2ccccn2)cc1 | 4.7 | 12.2 | 2.4 | -2.7 | -0.9 | -7.3 | . | .
O=C1N=C2SCCN2/C1=C\c1ccc(Cl)cc1 | 52.0* | -20.1 | 0.9 | -5.5 | -6.0 | 3.5 | 4.5 | .
O=C(CNS(=O)(=O)c1ccccc1)N/N=C/c1ccccc1[N+](=O)[O-] | -13.1 | -13.4 | 2.5 | -4.2 | 3.1 | . | . | .
COc1ccc(N2C(=O)C3CCCN3C2=S)cc1 (centres undefined) | -0.6 | -12.1 | -3.3 | . | -20.1 | . | . | .
CCc1ccc(OCC(=O)N2CC(C(N)=O)Oc3ccccc32)cc1 (centres undefined) | -15.4 | -6.5 | 8.1 | . | -0.6 | . | . | .
CN(C)c1ccnc2sc(C(N)=O)c(N)c12 | 96.5* | -2.1 | 0.9 | -11.5 | 4.7 | 0.4 | 81.0* | 21.1
Cc1cc(NC(=O)c2ccc(F)cc2F)n(-c2nc3ccccc3[nH]2)n1 | 65.8* | -9.0 | -11.2 | 16.3 | -1.3 | 1.4 | 39.8 | 29.6
O=C(Nc1c2ccccc2nc2ccccc12)C(Cl)(Cl)Cl | 62.3* | 21.8 | -1.3 | ? | . | 100.5* | 48.3* | 33.7
CCOC(=O)C[C@H]1c2cc(F)ccc2S(=O)(=O)N1C1CCCC1 | 27.6 | 11.3 | -1.2 | -3.6 | -5.6 | . | . | .
CCC(=O)c1ccc2c(c1)N(CCCN(C)C)c1ccccc1S2 | 55.1* | 13.1 | -3.4 | -4.2 | 4.3 | . | 14.8 | .
COc1ccc(CCN(C)C(=O)c2cc(-c3ccccc3)nc3ccc(C)cc23)cc1OC | 2.3 | 19.3 | -5.7 | -5.0 | -18.6 | . | . | .
COC(=O)C1=C(C)Nc2sc(C(N)=O)c(N)c2C1c1ccncc1 (centres undefined) | 16.7 | -3.0 | 6.7 | 0.6 | . | -2.1 | . | .
CC(=O)C1=C(S(=O)(=O)c2ccc(C)cc2)CS(=O)(=O)C1 | 11.4 | -28.9 | -7.2 | . | . | 4.6 | . | .
FC(F)(F)c1cccc(Sc2nc(-c3ccccc3)nnc2C(F)(F)F)c1 | 55.4* | 43.5 | -12.8 | -3.5 | . | 46.0 | 17.4 | .
COc1ccc(-c2cc(C(=O)Nc3cc(Br)ccc3O)no2)cc1 | 82.6* | -9.9 | -13.4 | -12.2 | 1.7 | . | 31.6 | 101.0*
O=C(/C=C/c1cccc([N+](=O)[O-])c1)Nc1ccc(NC(=O)c2cccs2)cc1 | 85.5* | 17.8 | -6.1 | -2.7 | -7.3 | -1.9 | 3.0 | .
NC1=NC(=Nc2ccc(Cl)cc2)c2ccccc21 | 55.0* | -9.6 | -5.2 | -7.4 | 28.2 | 0.4 | -12.2 | .
Cc1cc(C)n(-c2nc3ccccc3c(=O)n2OCC(=O)N(C)C)n1 | 12.5 | -12.6 | -0.1 | 7.1 | 8.3 | -7.7 | . | .
O=c1cc(CN2CCN(C/C=C/c3ccccc3)CC2)c2cc(O)c(-c3ccccc3)cc2o1 | 50.0* | 39.1 | -2.7 | 19.7 | 13.4 | 79.7* | 42.5* | 65.2*
O=C(CSc1nnc(-c2cccnc2)n1-c1ccccc1)Nc1ccccc1 | 50.2* | 18.4 | -0.8 | -2.8 | 17.9 | 8.0 | 17.0 | .
CCc1cccc(CC)c1NC(=S)NCCc1c(C)[nH]c2ccccc12 | 50.7* | 39.4 | 6.6 | -0.7 | 14.7 | 38.4 | 28.9 | .
Cc1ccc(C(C(=O)NCc2ccco2)N(C(=O)CNC(=O)c2cccs2)c2ccc(C)cc2C)cc1 (centres undefined) | 59.5* | -6.0 | 8.3 | 25.2 | 11.7 | -3.1 | 3.8 | .
COc1cc(-c2noc(C)c2C#CC2(O)CCCCC2)cc(OC)c1OC | 61.3* | 12.4 | -3.8 | -4.6 | 8.3 | . | 43.4* | 83.8*
Cn1c(N)c(C(=O)COC(=O)/C=C/c2ccc(S(=O)(=O)N3CCOCC3)cc2)c(=O)n(C)c1=O | 3.6 | 0.7 | 43.4 | -7.1 | 0.5 | . | . | .
SMILES | Mdm2-MdmX inh | T cruzi inh | SKKanGAS inh | Beta apoptosis | CSC inhib | Lmaj promast | Mdm2 MdmX conf | Full FLuc ctr
Cn1cc(C(=O)c2ccc(Cl)cc2Cl)cc1C(=O)N/N=C(\N)COc1ccc(Cl)cc1 | 63.6* | 43.2 | 25.2 | 21.2 | 32.1 | . | 40.0* | 43.4*
CSC(=S)N/N=C(\C)c1ccc(Br)cc1 | 14.0 | 40.4 | 37.1 | 4.1 | -1.3 | -2.9 | . | .
CS(=O)(=O)c1ccc2nc(NC(=O)Nc3cccc(Cl)c3)sc2c1 | 91.7* | 2.1 | -3.9 | 50.9 | 63.0 | 27.3 | 64.2* | 76.8*
COc1ccc(S(=O)(=O)N2CCC(C(=O)NCc3cccs3)CC2)cc1 | -5.5 | 1.6 | 5.8 | 4.0 | -8.3 | -2.2 | . | .
Cc1ccccc1/C=C/c1cc[n+](C)cc1 | 10.9 | -3.4 | -0.7 | 1.1 | -1.9 | -1.1 | . | .
CCCCCc1cc(=O)oc2c(C(CCN3CCCCC3)c3ccc(OC)cc3)c(OC)cc(OC)c12 (centres undefined) | 96.4* | 41.6 | 5.7 | 47.2 | 96.5* | . | 31.4 | 44.0*
Cc1ccnc(NCc2ccc(Cl)cc2)c1 | 12.1 | 2.0 | 5.4 | . | 10.6 | . | . | .
CCOC(=O)/C=C/C(=O)Nc1ccc(S(=O)(=O)Nc2c(C)cc(C)cc2C)cc1 | 50.5* | -19.7 | -12.4 | -6.2 | 43.7 | 34.0 | 27.9 | .
COc1ccc(C(=O)N2CCCC(Nc3ccc(F)cc3)C2)c(OC)c1 (centres undefined) | 26.0 | -13.5 | 6.2 | . | -11.2 | . | . | .
Nc1c(C(=O)CSc2nnc(-c3ccccc3)o2)c(=O)[nH]c(=O)n1C1CC1 | 49.7 | . | . | -3.6 | -6.5 | . | . | .
COc1cccc(CN(C)C(=O)c2cc(-c3ccc(F)cc3)nc3ccccc23)c1 | 52.9* | 24.3 | 13.7 | 13.8 | 17.9 | . | 15.6 | .
COc1cc(NC(=S)N2CCN(C/C=C/c3ccccc3)CC2)cc(OC)c1 | 35.5 | -9.7 | -14.9 | . | -7.4 | 41.5 | . | .
COCn1cnc(-c2ccccc2)c1-c1ccccc1 | 3.5 | -7.6 | -4.6 | -4.6 | -8.9 | . | . | .
CN(C)c1cccc(C(=O)OCCCC(=O)c2ccc(F)cc2)c1 | -30.2 | . | . | -5.1 | -4.4 | . | . | .
Cn1nnc2c[n+](CC(=O)c3ccc(Cl)cc3)cc(Br)c21 | 47.7 | 8.4 | 5.4 | -6.8 | 15.9 | . | . | .
CCN1C(=O)[C@H]2[C@@H](c3ccc(-c4ccc(Cl)c(Cl)c4)c(OC)c3)N[C@@](Cc3ccccc3)(C(=O)OC)[C@H]2C1=O | 62.2* | -1.8 | 13.8 | 1.3 | 12.2 | . | 47.0* | 45.8*
CC1(C)Cc2c(c(N3CCOCC3)nc3sc4c(NCc5ccccc5)nnnc4c23)CS1 | 93.6* | 61.6* | 14.0 | 8.4 | 8.0 | 24.4 | 5.5 | .
COc1cc(/C=C(/C#N)C(=O)NCCc2c[nH]c3ccccc23)ccc1OCc1ccccc1F | 62.8* | 16.1 | -4.7 | 36.7 | 46.8 | -3.8 | 7.2 | .
CC(=O)Nc1cccc(NC(=O)c2cccc(-c3ccc(O)cc3)c2)c1 | 28.9 | -10.2 | 8.8 | 6.0 | . | . | . | .
O=C(CN1CCCc2ccccc21)N/N=C/c1ccccc1O | 77.1* | 4.6 | 15.4 | 98.8* | 38.0 | 98.6* | 63.1* | 19.3
Cc1cc2nc(C3CCCN(C(=S)Nc4ccccc4)C3)[nH]c2cc1C (centres undefined) | 51.5* | 27.2 | 5.4 | 10.4 | -8.7 | -0.8 | -13.1 | .

Screens as filed in PubChem BioAssay.
